{"source": "ChEMBL document CHEMBL1148309", "about": "“Roles of conformational and positional adaptability in structure-based design of TMC125-R165335 (etravirine) and related non-nucleoside reverse transcriptase inhibitors that are highly potent and effective against wild-type and drug-resistant HIV-1 variants” (J Med Chem, 2004)", "format_in_all_cases": "functional, organism-based", "key": {"[1]": {"system": "Human immunodeficiency virus 1", "assay": "Potency evaluated against NNRTI-Resistant HIV-1 strain Gly190Ala", "procedure,_shortened": "(§1)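 Test compound dilutions in microtiter wells; HIV added at 200-250 CCID50/well and MT4 cells at 3 × 10^4 cells/well (final). Incubated 5 days at 37 °C, 5% CO2. Cytopathic effect of replicating virus read by MTT tetrazolium colorimetry. EC50 is the dose achieving 50% infection.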"}, "[2]": {"system": "Human immunodeficiency virus 1", "assay": "Potency evaluated against NNRTI-Resistant HIV-1 strain Tyr188Leu", "procedure,_shortened": "as §1"}, "[3]": {"system": "Human immunodeficiency virus 1", "assay": "Potency evaluated against NNRTI-Resistant HIV-1 strain Lys103Asn", "procedure,_shortened": "as §1"}, "[4]": {"system": "Human immunodeficiency virus 1", "assay": "Potency evaluated against NNRTI-Resistant HIV-1 strain Leu100Ile", "procedure,_shortened": "as §1"}, "[5]": {"system": "Human immunodeficiency virus 1", "assay": "Potency evaluated against wild type HIV-1 strain IIIB", "procedure,_shortened": "as §1"}, "[6]": {"system": "Human immunodeficiency virus 1", "assay": "Potency evaluated against NNRTI-Resistant HIV-1 strain Val106Ala", "procedure,_shortened": "as §1"}, "[7]": {"system": "Human immunodeficiency virus 1", "assay": "Potency evaluated against NNRTI-Resistant HIV-1 strain Tyr181Cys", "procedure,_shortened": "as §1"}}}
{"smiles": "N#Cc1ccc(NC(=S)NC(=N)Cc2c(Cl)cccc2Cl)cc1", "values": [{"measurement": "EC50", "setting": "[1]", "value": 2, "unit": "nM"}, {"measurement": "EC50", "setting": "[2]", "value": 318, "unit": "nM"}, {"measurement": "EC50", "setting": "[3]", "value": 589, "unit": "nM"}, {"measurement": "EC50", "setting": "[4]", "value": 513, "unit": "nM"}, {"measurement": "EC50", "setting": "[5]", "value": 3, "unit": "nM"}, {"measurement": "EC50", "setting": "[6]", "value": 382, "unit": "nM"}, {"measurement": "EC50", "setting": "[7]", "value": 511, "unit": "nM"}]}
{"smiles": "N#Cc1ccc(Nc2nc(N)nc(Cc3c(Cl)cccc3Cl)n2)cc1", "values": [{"measurement": "EC50", "setting": "[1]", "value": 1, "unit": "nM"}, {"measurement": "EC50", "setting": "[2]", "value": 431, "unit": "nM"}, {"measurement": "EC50", "setting": "[3]", "value": 41, "unit": "nM"}, {"measurement": "EC50", "setting": "[4]", "value": 293, "unit": "nM"}, {"measurement": "EC50", "setting": "[5]", "value": 2, "unit": "nM"}, {"measurement": "EC50", "setting": "[6]", "value": 26, "unit": "nM"}, {"measurement": "EC50", "setting": "[7]", "value": 277, "unit": "nM"}]}
{"smiles": "N#Cc1ccc(Nc2nc(N)nc(Cc3c(Cl)ccc4[nH]ccc34)n2)cc1", "values": [{"measurement": "EC50", "setting": "[1]", "value": 3, "unit": "nM"}, {"measurement": "EC50", "setting": "[2]", "value": 1000, "unit": "nM"}, {"measurement": "EC50", "setting": "[3]", "value": 63, "unit": "nM"}, {"measurement": "EC50", "setting": "[4]", "value": 1000, "unit": "nM"}, {"measurement": "EC50", "setting": "[5]", "value": 3, "unit": "nM"}, {"measurement": "EC50", "setting": "[6]", "value": 63, "unit": "nM"}, {"measurement": "EC50", "setting": "[7]", "value": 250, "unit": "nM"}]}
{"smiles": "N#Cc1ccc(Nc2nc(N)nc(Oc3c(Cl)cccc3Cl)n2)cc1", "values": [{"measurement": "EC50", "setting": "[2]", "value": 320, "unit": "nM"}, {"measurement": "EC50", "setting": "[3]", "value": 79, "unit": "nM"}, {"measurement": "EC50", "setting": "[4]", "value": 320, "unit": "nM"}, {"measurement": "EC50", "setting": "[5]", "value": 3, "unit": "nM"}, {"measurement": "EC50", "setting": "[6]", "value": 100, "unit": "nM"}, {"measurement": "EC50", "setting": "[7]", "value": 250, "unit": "nM"}]}
{"smiles": "Cc1cc(C#N)cc(C)c1Oc1nc(Nc2ccc(C#N)cc2)nc(CO)c1Br", "values": [{"measurement": "EC50", "setting": "[1]", "value": 1, "unit": "nM"}, {"measurement": "EC50", "setting": "[2]", "value": 6, "unit": "nM"}, {"measurement": "EC50", "setting": "[3]", "value": 4, "unit": "nM"}, {"measurement": "EC50", "setting": "[4]", "value": 2, "unit": "nM"}, {"measurement": "EC50", "setting": "[5]", "value": 4, "unit": "nM"}, {"measurement": "EC50", "setting": "[6]", "value": 2, "unit": "nM"}, {"measurement": "EC50", "setting": "[7]", "value": 6, "unit": "nM"}]}
{"smiles": "CC(=O)c1ccc(C)cc1N[C@@H](C(N)=O)c1c(Br)cccc1Br", "note": "[(R)-LOVIRIDE]", "values": [{"measurement": "EC50", "setting": "[1]", "value": 2510, "unit": "nM"}, {"measurement": "EC50", "setting": "[2]", "value": 50100, "unit": "nM"}, {"measurement": "EC50", "setting": "[3]", "value": 1260, "unit": "nM"}, {"measurement": "EC50", "setting": "[4]", "value": 50, "unit": "nM"}, {"measurement": "EC50", "setting": "[5]", "value": 5, "unit": "nM"}, {"measurement": "EC50", "setting": "[6]", "value": 1000, "unit": "nM"}, {"measurement": "EC50", "setting": "[7]", "value": 15800, "unit": "nM"}]}
{"smiles": "Cc1cc(C)c(Nc2ccnc(Nc3ccc(C#N)cc3)n2)c(C)c1", "note": "[DAPIVIRINE]", "values": [{"measurement": "EC50", "setting": "[1]", "value": 1, "unit": "nM"}, {"measurement": "EC50", "setting": "[2]", "value": 40, "unit": "nM"}, {"measurement": "EC50", "setting": "[3]", "value": 4, "unit": "nM"}, {"measurement": "EC50", "setting": "[4]", "value": 16, "unit": "nM"}, {"measurement": "EC50", "setting": "[5]", "value": 1, "unit": "nM"}, {"measurement": "EC50", "setting": "[6]", "value": 3, "unit": "nM"}, {"measurement": "EC50", "setting": "[7]", "value": 8, "unit": "nM"}]}
{"smiles": "CC(C)Nc1cccnc1N1CCN(C(=O)c2cc3cc(NS(C)(=O)=O)ccc3[nH]2)CC1", "note": "[DELAVIRDINE]", "values": [{"measurement": "EC50", "setting": "[1]", "value": 38, "unit": "nM"}, {"measurement": "EC50", "setting": "[2]", "value": 178, "unit": "nM"}, {"measurement": "EC50", "setting": "[3]", "value": 1700, "unit": "nM"}, {"measurement": "EC50", "setting": "[4]", "value": 3470, "unit": "nM"}, {"measurement": "EC50", "setting": "[5]", "value": 16, "unit": "nM"}, {"measurement": "EC50", "setting": "[6]", "value": 2240, "unit": "nM"}, {"measurement": "EC50", "setting": "[7]", "value": 1340, "unit": "nM"}]}
{"smiles": "Cc1cc(C#N)cc(C)c1Oc1nc(Nc2ccc(C#N)cc2)nc(N)c1Br", "note": "[ETRAVIRINE]", "values": [{"measurement": "EC50", "setting": "[1]", "value": 1, "unit": "nM"}, {"measurement": "EC50", "setting": "[2]", "value": 3, "unit": "nM"}, {"measurement": "EC50", "setting": "[3]", "value": "[…]"}, {"measurement": "EC50", "setting": "[4]", "value": 3, "unit": "nM"}, {"measurement": "EC50", "setting": "[5]", "value": 20, "unit": "nM"}, {"measurement": "EC50", "setting": "[6]", "value": 2, "unit": "nM"}, {"measurement": "EC50", "setting": "[7]", "value": 6, "unit": "nM"}]}
{"smiles": "Cc1ccnc2c1NC(=O)c1cccnc1N2C1CC1", "note": "[NEVIRAPINE]", "values": [{"measurement": "EC50", "setting": "[1]", "value": 3460, "unit": "nM"}, {"measurement": "EC50", "setting": "[2]", "value": "> 100000", "unit": "nM"}, {"measurement": "EC50", "setting": "[3]", "value": 2470, "unit": "nM"}, {"measurement": "EC50", "setting": "[4]", "value": 638, "unit": "nM"}, {"measurement": "EC50", "setting": "[5]", "value": 85, "unit": "nM"}, {"measurement": "EC50", "setting": "[6]", "value": 2410, "unit": "nM"}, {"measurement": "EC50", "setting": "[7]", "value": 5350, "unit": "nM"}]}
